Test results taken from publication PMC12217639 (Scientific Reports, 2025).
Peptide text beside a SMILES is read from it.

Legend:
Format in all cases: cell-based, human
[1] = system: PDO-S (ICC patient-derived organoid); assay: Drug sensitivity experiment of organoids; settings: by IC50, 24 h, CellTiter-Glo
HIBEpiC cells = assay: Membrane potential; settings: 1 x 10^5 cells/mL, peptide 2.5, 5, 10, 20 µM, 1 h
In short: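 A cell suspension at 1 × 10^5 cells/mL was incubated 1 h with peptide at 0 (control), 2.5, 5, 10 or 20 µM. The mixture was then loaded into a folded capillary cell, and zeta potential was read on a NanoZetasizer.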

[2] = system: PDO-K (ICC patient-derived organoid); assay: Drug sensitivity experiment of organoids; settings: by IC50, 24 h, CellTiter-Glo; for overall sensitivity of the three PDOs: overall across PDO-K, PDO-S and PDO-L
[3] = system: PDO-L (ICC patient-derived organoid); assay: Drug sensitivity experiment of organoids; settings: by IC50, 24 h, CellTiter-Glo

| Structure (SMILES) | rank of therapeutic effect among the drugs, PDO-S [1] | change of zeta potential of normal cells after peptide treatment (HIBEpiC cells) | rank of therapeutic effect among the drugs, PDO-K [2] | overall sensitivity of the three PDOs [2] | rank of therapeutic effect among the drugs, PDO-L [3] |
| --- | --- | --- | --- | --- | --- |
| Nc1ccn([C@@H]2O[C@H](CO)[C@@H](O)C2(F)F)c(=O)n1 [Gemcitabine] | most effective | – | – | – | – |
| CC(C)C[C@H](NC(=O)[C@H](CC(C)C)NC(=O)[C@H](CCCCN)NC(=O)[C@H](CCCCN)NC(=O)[C@H](CC(C)C)NC(=O)[C@H](CC(C)C)NC(=O)[C@H](CCCCN)NC(=O)[C@H](CCCCN)NC(=O)[C@H](CC(C)C)NC(=O)[C@H](CC(C)C)NC(=O)[C@H](CCCCN)NC(=O)[C@H](CCCCN)NC(=O)[C@H](CC(C)C)NC(=O)[C@@H](N)CC(C)C)C(N)=O [KL-8] (H-LLKKLLKKLLKKLL-NH2) | – | no statistically significant changes | best therapeutic effect | highest sensitivity | best therapeutic effect |
| CNC(=O)c1cc(Oc2ccc(NC(=O)Nc3ccc(Cl)c(C(F)(F)F)c3)cc2)ccn1 [Sorafenib, reference compound] | – | – | – | lowest sensitivity | – |
